For assay [1], the target named is T1, Serine/threonine-protein kinase B-raf (Homo sapiens, UniProt P15056, V600E). Description: Inhibition of BRAF V600E mutant in human WM266.4 cells assessed as inhibition of ERK phosphorylation after 6 hrs by DELFIA assay. Type of assay: cell-based. In a few lines:
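In BRAF-dependent WM266.4 cells, inhibition of ERK phosphorylation measured in a cellular assay and reported as IC50.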

A short description of assay [2]: Antiproliferative activity against human WM266.4 cells after 6 days by SRB assay. Type of assay: functional. As to conditions: WM 266-4, 144 h. In a few lines:
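BRAF-dependent WM266.4 melanoma cells; growth inhibition read by SRB staining and reported as GI50.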

Assay [3] deals with T1, Serine/threonine-protein kinase B-raf. Description: Inhibition of human recombinant N-terminal His-tagged BRAF V600E mutant expressed in Sf9 cells using GST-tagged MEK1 and ATP as substrate incubated for 10 mins prior to ATP addition measured after 45 mins by DELFIA assay. The method in brief: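 Enzyme assay with the V600E BRAF mutant in vitro; inhibition reported as IC50.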

Usually IC50 stands for the concentration needed to halve the response being measured. The GI50 is the concentration giving 50% growth inhibition. A lower GI50 goes with greater sensitivity of the cells.

T1 sequence (P15056 2-766 V600E limits assumed): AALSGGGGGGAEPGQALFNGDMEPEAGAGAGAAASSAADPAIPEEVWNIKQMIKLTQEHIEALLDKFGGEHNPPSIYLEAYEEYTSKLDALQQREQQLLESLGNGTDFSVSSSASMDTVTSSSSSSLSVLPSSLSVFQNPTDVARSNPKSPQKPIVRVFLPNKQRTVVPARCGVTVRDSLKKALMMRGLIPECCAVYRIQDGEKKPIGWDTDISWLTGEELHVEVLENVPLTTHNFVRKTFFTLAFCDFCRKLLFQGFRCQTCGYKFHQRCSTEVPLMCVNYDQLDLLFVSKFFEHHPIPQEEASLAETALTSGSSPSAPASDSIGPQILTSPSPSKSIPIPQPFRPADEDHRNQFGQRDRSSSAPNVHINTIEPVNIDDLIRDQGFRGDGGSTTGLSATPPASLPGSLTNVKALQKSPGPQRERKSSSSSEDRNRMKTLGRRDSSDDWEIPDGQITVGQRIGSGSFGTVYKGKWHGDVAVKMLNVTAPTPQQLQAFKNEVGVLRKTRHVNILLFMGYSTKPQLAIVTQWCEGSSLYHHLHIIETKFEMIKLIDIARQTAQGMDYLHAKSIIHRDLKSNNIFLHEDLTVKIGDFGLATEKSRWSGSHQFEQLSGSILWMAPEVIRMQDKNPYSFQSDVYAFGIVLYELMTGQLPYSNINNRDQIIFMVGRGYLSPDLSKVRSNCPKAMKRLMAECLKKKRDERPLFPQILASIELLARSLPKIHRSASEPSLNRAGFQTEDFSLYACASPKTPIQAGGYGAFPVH

Regarding `CN(C)CCOc1ccc(-c2nc(-c3ccc4cc(O)ccc4c3)c(-c3ccncc3)[nH]2)cc1`, the results for the IC50 in assay [1] and in assay [3] were 14 µM and 8.8 µM, respectively. This compound also registered a GI50 in assay [2] of 4.3 µM. On the same counts, the results for `CN(C)CCOc1ccc(-c2nc(-c3ccc4c(O)c(Cl)ccc4c3)c(-c3ccncc3)[nH]2)cc1` are 1.25 µM, 0.042 µM and 1.1 µM.

Take `CN(C)CCOc1ccc(-c2nc(-c3ccc4c(O)c(F)ccc4c3)c(-c3ccncc3)[nH]2)cc1`: the half-inhibitory concentration (IC50) in assay [1] was 0.25 µM; in assay [3], 0.029 µM. Further, the GI50 in assay [2] was found to be 11 µM. With `CN(C)CCOc1ccc(-c2nc(-c3ccc4ccc(=O)[nH]c4c3)c(-c3ccncc3)[nH]2)cc1`, the IC50 in assay [3] is > 100 µM. Still for that read-out and setting: the figure for `CN(C)CCOc1ccc(-c2nc(-c3ccc4[nH]c(=O)ccc4c3)c(-c3ccncc3)[nH]2)cc1` is > 100 µM; for `CN(C)CCOc1ccc(-c2nc(-c3ccc4c(=O)[nH]ccc4c3)c(-c3ccncc3)[nH]2)cc1` it is > 10 µM. Turning to `CN(C)CCOc1ccc(-c2nc(-c3ccc4c(N)nccc4c3)c(-c3ccncc3)[nH]2)cc1`, the IC50 stood at 5.1 µM in assay [1] and 1.1 µM in assay [3]. In assay [2], this compound came in with a GI50 of 5.7 µM. On to `CN(C)CCOc1ccc(-c2nc(-c3ccc4cc(F)ccc4c3)c(-c3ccncc3)[nH]2)cc1`, for which the IC50 in assay [3] is > 10 µM. Turning to `CN(C)CCOc1ccc(-c2nc(-c3ccc4cc(C(=O)O)ccc4c3)c(-c3ccncc3)[nH]2)cc1`, the IC50 in assay [3] was > 10 µM. For `CN(C)CCOc1ccc(-c2nc(-c3ccc(Cl)c(Cl)c3)c(-c3ccncc3)[nH]2)cc1`, the IC50 came to 5.9 µM in assay [1] and 0.58 µM in assay [3]. In assay [2], this compound registered a concentration for 50% growth inhibition (GI50) of 1.6 µM. Regarding `CN(C)CCOc1ccc(-c2nc(-c3ccc(F)c(Cl)c3)c(-c3ccncc3)[nH]2)cc1`, the IC50 in assay [3] was > 10 µM. In the case of `CN(C)CCOc1ccc(-c2nc(-c3ccc4c(CO)coc4c3)c(-c3ccncc3)[nH]2)cc1`, the IC50 in assay [3] was > 10 µM. The same measure, in the same setting: the figure for `CN(C)CCOc1ccc(-c2nc(-c3ccc4c(C(N)=O)coc4c3)c(-c3ccncc3)[nH]2)cc1` is > 10 µM. Still for that read-out and setting: the figure for `CN(C)CCOc1ccc(-c2nc(-c3ccc4c(C=O)csc4c3)c(-c3ccncc3)[nH]2)cc1` is > 10 µM; for `CN(C)CCOc1ccc(-c2nc(-c3ccc4c(CO)csc4c3)c(-c3ccncc3)[nH]2)cc1` it is > 10 µM. Turning to `CN(C)CCOc1ccc(-c2nc(-c3ccc4c([C@@H](O)C(F)(F)F)csc4c3)c(-c3ccncc3)[nH]2)cc1`, the IC50 in assay [1] was determined as 2.3 µM; in assay [3], 0.19 µM. This compound also came in with a GI50 in assay [2] of 2.1 µM. In the case of `CCCSc1csc2cc(-c3nc(-c4ccc(OCCN(C)C)cc4)[nH]c3-c3ccncc3)ccc12`, the concentration for half-maximal inhibition (IC50) in assay [1] was determined as 31 µM; in assay [3] it was 9.4 µM. Also, the GI50 in assay [2] is 2.3 µM. Take `CCC[S+]([O-])c1csc2cc(-c3nc(-c4ccc(OCCN(C)C)cc4)[nH]c3-c3ccncc3)ccc12` (configuration not stated): in assay [3], the half-maximal inhibitory concentration (IC50) is > 10 µM.

In the case of `CSc1csc2cc(-c3nc(-c4ccc(OCCN(C)C)cc4)[nH]c3-c3ccncc3)ccc12`, the concentration for half-maximal inhibition (IC50) in assay [3] amounted to 14 µM. Same read-out and setting: in the case of `CN(C)CCOc1ccc(-c2nc(-c3ccc4c([S+](C)[O-])csc4c3)c(-c3ccncc3)[nH]2)cc1` (configuration not stated) it was > 10 µM. `CN(C)CCOc1ccc(-c2nc(-c3ccc4ccc(O)cc4c3)c(-c3ccncc3)[nH]2)cc1`: the IC50 was 3.6 µM in assay [1] and 1.4 µM in assay [3]. The compound also displayed a GI50 in assay [2] of 3.2 µM. On to `CN(C)CCOc1ccc(-c2nc(-c3ccc4c(O)cccc4c3)c(-c3ccncc3)[nH]2)cc1`, for which the figures for the IC50 in assay [1] and in assay [3] were 0.39 µM and 0.009 µM, respectively. Besides, halving of growth in assay [2] (GI50) required 0.22 µM. For `CCC(O)c1csc2cc(-c3nc(-c4ccc(OCCN(C)C)cc4)[nH]c3-c3ccncc3)ccc12` (racemic), in assay [3], the IC50 was > 10 µM.

With `CN(C)CCOc1ccc(-c2nc(-c3ccc4c(C(O)C(F)(F)C(F)(F)F)csc4c3)c(-c3ccncc3)[nH]2)cc1` (racemic), in assay [3], the IC50 is > 10 µM. As to `CN(C)CCOc1ccc(-c2nc(-c3ccc4c(C(O)C(F)(F)F)csc4c3)c(-c3ccncc3)[nH]2)cc1` (racemic), the figures for the 50% inhibitory concentration (IC50) in assay [1] and in assay [3] were 2.7 µM and 0.33 µM, respectively. For the same compound, halving of growth in assay [2] (GI50) required 3.1 µM. Regarding `CN(C)CCOc1ccc(-c2nc(-c3ccc4sc(C(O)C(F)(F)F)cc4c3)c(-c3ccncc3)[nH]2)cc1` (racemic), the IC50 in assay [3] is > 10 µM.

Take `CN(C)CCOc1ccc(-c2nc(-c3ccc(C(O)C(F)(F)F)cc3)c(-c3ccncc3)[nH]2)cc1` (racemic): the IC50 in assay [3] is > 10 µM.
